The results in this text go back to paper PMC11112715 (ACS Omega, 2024).

Like-named read-outs stand apart in the source and are kept apart here.

Assay [1] has as its system SCC-9 cells (human tongue oral squamous cell carcinoma). Kind of assay: MTT cell viability assay in SCC-9 cells. The settings on record: for IC50: read-out: IC50 SSC9 oral squamous cell carcinoma; for Selectivity index (S.I.): IC50 in NIH3T3 / IC50 in SCC-9. The assay is classed as cell-based. An outline of the steps: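 SCC-9 tongue OSCC cells from ATCC, grown in 1:1 DMEM/F12 with 10% FBS and 400 ng/mL hydrocortisone, 37 °C, 5% CO2. Plated at 5 × 10³ cells/well in triplicate, 48 h with graded test compound doses against matched DMSO (100% viability). MTT for 4 h, formazan in methanol/DMSO 1:1, absorbance 560 nm minus 670 nm. S.I. = IC50 NIH3T3 / IC50 SCC-9.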

The test system of assay [2] is NIH3T3 mouse fibroblast cells. Put plainly: MTT cell viability assay in NIH3T3 normal fibroblasts. The class given is cell-based. The settings on record: read-out: IC50 NIH3T3 normal mouse fibroblasts. An outline of the steps:
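NIH3T3 fibroblasts from ATCC, kept in DMEM with 10% FBS at 37 °C, 5% CO2. Seeded at 5 × 10³ cells/well in triplicate and exposed to a range of test compound concentrations for 48 h; DMSO diluted in medium at matching levels set 100% viability. MTT in medium for 4 h, formazan dissolved in 1:1 methanol/DMSO, A560 read minus 670 nm background.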

For a further assay, the system named is SCC-9 cells. Kind of assay: Cell cycle progression and cell death, propidium iodide flow cytometry. The assay is classed as cell-based, human. The settings on record: 48 h, compared to negative control.

Consider `O=C1C=C(OCC#C[Se]c2ccccc2)C(=O)c2ccccc21` [Compound 9a, 2-((3-(Phenylselanyl)prop-2-yn-1-yl)oxy)naphthalene-1,4-dione], for which the IC50 stood at 31.9 µM in assay [1] (Homo sapiens, SCC-9, 48 h) and 83.6 µM in assay [2] (Mus musculus, NIH3T3, 48 h). Further, the “Selectivity index (S.I.)” value in assay [1] worked out at 2.62.

In the case of `Cc1ccc([Se]C#CCOC2=CC(=O)c3ccccc3C2=O)cc1` [Compound 9b, 2-((3-(p-Tolylselanyl)prop-2-yn-1-yl)oxy)naphthalene-1,4-dione], the IC50 in assay [1] (Homo sapiens, SCC-9, 48 h) was 17.1 µM; in assay [2] (Mus musculus, NIH3T3, 48 h) it was 8.93 µM. Further, in assay [1], the “Selectivity index (S.I.)” value turned out to be 0.52.

Consider `COc1ccc([Se]C#CCOC2=CC(=O)c3ccccc3C2=O)cc1` [Compound 9c, 2-((3-((4-Methoxyphenyl)selanyl)prop-2-yn-1-yl)oxy)naphthalene-1,4-dione], for which the 50% inhibitory concentration (IC50) in assay [1] (Homo sapiens, SCC-9, 48 h) was 24.8 µM; in assay [2] (Mus musculus, NIH3T3, 48 h), 27.2 µM. Further, the “Selectivity index (S.I.)” value in assay [1] was determined as 1.10. In addition, in the assay with SCC-9 cells, the “Effect on proportion of cells in G0/G1 phase” value (shortened to “Effect on proportion of cells”) is “increased numbers of cells in the G0/G1 phase”.

Consider `O=C1C=C(OCC#C[Se]c2ccc(F)cc2)C(=O)c2ccccc21` [Compound 9d, 2-((3-((4-Fluorophenyl)selanyl)prop-2-yn-1-yl)oxy)naphthalene-1,4-dione], for which the IC50 in assay [1] (Homo sapiens, SCC-9, 48 h) came out at 23.5 µM; in assay [2] (Mus musculus, NIH3T3, 48 h), 24.2 µM. For the same molecule, in assay [1], the “Selectivity index (S.I.)” value came to 1.03.

Take `O=C1C=C(OCC#C[Se]c2ccc(Cl)cc2)C(=O)c2ccccc21` [Compound 9e, 2-((3-((4-Chlorophenyl)selanyl)prop-2-yn-1-yl)oxy)naphthalene-1,4-dione]: in assay [1] (Homo sapiens, SCC-9, 48 h), the half-maximal inhibitory concentration (IC50) was found to be 65.4 µM.

On to `O=C1C=C(OCC#C[Se]c2ccc(C(F)(F)F)cc2)C(=O)c2ccccc21` [Compound 9f, 2-((3-((4-(Trifluoromethyl)phenyl)selanyl)prop-2-yn-1-yl)oxy)naphthalene-1,4-dione], for which the IC50 in assay [1] (Homo sapiens, SCC-9, 48 h) was found to be 31.7 µM. Moreover, in assay [1], the “Selectivity index (S.I.)” value came out at 1.78. In addition, the IC50 in assay [2] (Mus musculus, NIH3T3, 48 h) was 56.5 µM. In the assay on SCC-9 cells, the “Effect on DNA fragmentation” value is recorded as “increased DNA fragmentation”, the “Effect on cells in G2/M phases” value is reported as “marked reduction of cells in the G2/M phases” and the “Effect on proportion of cells” value is on record as “increased numbers of cells in the G0/G1 phase”.

For the molecule `O=C1C=C(OCC#C[Se]c2ccc3ccccc3c2)C(=O)c2ccccc21` [Compound 9g, 2-((3-(Naphthalen-2-ylselanyl)prop-2-yn-1-yl)oxy)naphthalene-1,4-Dione], the concentration for half-maximal inhibition (IC50) in assay [1] (Homo sapiens, SCC-9, 48 h) amounted to 68.2 µM.

Turning to `Cc1cc(C)c([Se]C#CCOC2=CC(=O)c3ccccc3C2=O)c(C)c1` [Compound 9h, 2-((3-(Mesitylselanyl)prop-2-yn-1-yl)oxy)naphthalene-1,4-dione], the IC50 in assay [1] (Homo sapiens, SCC-9, 48 h) came out at 49 µM.

On to `CCCC[Se]C#CCOC1=CC(=O)c2ccccc2C1=O` [Compound 9i, 2-((3-(Butylselanyl)prop-2-yn-1-yl)oxy)naphthalene-1,4-dione], for which the IC50 in assay [1] (Homo sapiens, SCC-9, 48 h) came out at 37.4 µM.

With `O=C1C=C(OCC#C[Te]c2ccccc2)C(=O)c2ccccc21` [Compound 10a, 2-((3-(Phenyltellanyl)prop-2-yn-1-yl)oxy)naphthalene-1,4-dione], the IC50 in assay [1] (Homo sapiens, SCC-9, 48 h) came out at 1.65 µM. Moreover, the “Selectivity index (S.I.)” value in assay [1] is 3.53. In assay [2] (Mus musculus, NIH3T3, 48 h), the IC50 was 5.83 µM. Moreover, in the assay with SCC-9 cells, the “Effect on DNA fragmentation” value is listed as “increased DNA fragmentation”, the “Effect on cells in G2/M phases” value is “no apparent alteration in the percentage of cells in the G2/M phases” and the “Effect on proportion of cells” value is recorded as “significantly decreased the proportion of cells in the G0/G1 phase”.

As to `Cc1ccc([Te]C#CCOC2=CC(=O)c3ccccc3C2=O)cc1` [Compound 10b, 2-((3-(p-Tolyltellanyl)prop-2-yn-1-yl)oxy)naphthalene-1,4-dione], the IC50 in assay [1] (Homo sapiens, SCC-9, 48 h) was 4 µM. Also, in assay [1], the “Selectivity index (S.I.)” value stood at 0.57. The half-inhibitory concentration (IC50) in assay [2] (Mus musculus, NIH3T3, 48 h) was 2.27 µM. Besides, in the assay with SCC-9 cells, the “Effect on DNA fragmentation” value is “increased DNA fragmentation”, the “Effect on cells in G2/M phases” value is reported as “no apparent alteration in the percentage of cells in the G2/M phases” and the “Effect on proportion of cells” value is reported as “significantly decreased the proportion of cells in the G0/G1 phase”.

As to `O=C1C=C(OCC#C[Te]c2ccc(Cl)cc2)C(=O)c2ccccc21` [Compound 10c, 2-((3-((4-Chlorophenyl)tellanyl)prop-2-yn-1-yl)oxy)naphthalene-1,4-dione], the concentration for half-maximal inhibition (IC50) in assay [1] (Homo sapiens, SCC-9, 48 h) amounted to 2.89 µM; in assay [2] (Mus musculus, NIH3T3, 48 h) it was 4.9 µM. The “Selectivity index (S.I.)” value in assay [1] was 1.70. Besides, the “Effect on DNA fragmentation” value with SCC-9 cells is “increased DNA fragmentation”. For the same molecule, the “Effect on cells in G2/M phases” value in the assay on SCC-9 cells is recorded as “marked reduction of cells in the G2/M phases”.

Regarding `C#CCOC1=C(Sc2ccccc2)C(=O)c2ccccc2C1=O` [Compound 11, 2-(Phenylthio)-3-(prop-2-yn-1-yloxy)naphthalene-1,4-dione], the IC50 in assay [1] (Homo sapiens, SCC-9, 48 h) was found to be 62.3 µM.

On to `N.N.O=C([O-])C1(C(=O)[O-])CCC1.[Pt+2]` [carboplatin, reference compound], for which, in assay [1], the “Selectivity index (S.I.)” value is given as 0.27. The IC50 in assay [1] (MTT, 48 h treatment) was found to be 572 µM; in assay [2] (MTT, 48 h treatment), 156 µM.

Regarding `COc1cccc2c1C(=O)c1c(O)c3c(c(O)c1C2=O)C[C@@](O)(C(=O)CO)C[C@@H]3O[C@H]1C[C@H](N)[C@H](O)[C@H](C)O1` [doxorubicin, reference compound], the IC50 in assay [1] (Homo sapiens, SCC-9, 48 h) was 2.71 µM; in assay [2] (Mus musculus, NIH3T3, 48 h), 1.66 µM. In addition, in assay [1], the “Selectivity index (S.I.)” value stood at 0.61.
